Published values of several laboratories.
Read-out: enzyme activity
Mode: inhibitor
YCK2: Serine/threonine protein kinase YCK2 (YCK2, Candida albicans, UniProt A0A1D8PKB4)
EGFR: Epidermal growth factor receptor (EGFR, Homo sapiens, UniProt P00533)
CDK6 with cyclin D3: Cyclin-dependent kinase 6, with cyclin D3 (CDK6, Homo sapiens, UniProt Q00534)
MTOR: Serine/threonine-protein kinase mTOR (MTOR, Homo sapiens, UniProt P42345)
CA2: Carbonic anhydrase 2 (CA2, Bos taurus, UniProt P00921)

Structure (SMILES)	target	method	IC50 [nM]
Oc1ccccc1-c1n[nH]cc1-c1ccnc2ccccc12	YCK2	ADP detection	350
CC(=O)c1nc2ccccc2n1Cc1cn([C@@H]2OC[C@@H](O)[C@H](O)[C@H]2O)nn1	EGFR	–	132
CNS(=O)(=O)c1ccc(Nc2ncc(C(F)(F)F)c(N3CCC[C@](C)(O)C3)n2)c(C)c1	CDK6 with cyclin D3	radiometric	3550
COc1ccc(-c2ccc3c(N4CCOC[C@@H]4C)nc(N4CCOC[C@@H]4C)nc3n2)cc1COC(=O)CCOCCOCCOCCONC(=O)c1ccc(F)c(F)c1Nc1ccc(I)cc1F	MTOR	FRET	40.5
Cc1cc2c(cc1C)N[C@H](c1ccccc1)[C@@H](O)C(=O)N2	MTOR	–	144
NS(=O)(=O)c1ccc(Nc2nc3nc(=S)[nH]c(-c4cccc(O)c4)c3s2)cc1	CA2	absorbance	62.7
c1ccc(-c2n[nH]cc2-c2ccncn2)nc1	YCK2	ADP detection	1600
O=C1CCC(N2C(=O)c3ccccc3C2=O)C(=O)N1 (centres unmarked)	EGFR	–	1130
C[C@@H]1O[C@@H](O[C@H]2[C@H](Oc3cc(O)c4c(c3)O[C@H](c3ccc(O)cc3)CC4=O)O[C@H](CO)[C@@H](O)[C@@H]2O)[C@H](O)[C@H](O)[C@H]1O	CA2	absorbance	83
CNS(=O)(=O)c1ccc(Nc2ncc3cc(Cl)c(=O)n(C4CCCC4)c3n2)c(C)c1	CDK6 with cyclin D3	radiometric	62
Clc1ccc(Nc2ccncc2)cc1Cl	DNA-3-methyladenine glycosylase (Homo sapiens, UniProt P29372)	–	> 99000
CCNC(c1ccccc1)c1c(N)[nH]c(=O)[nH]c1=O (centres unmarked)	EGFR	–	653
COc1ccc(N2CCN(Cc3cn4c(-c5ccc(Br)cc5)nnc4s3)CC2)cc1	Ferroptosis suppressor protein 1 (AIFM2, Homo sapiens, UniProt Q9BRQ8, S364A/T363A)	absorbance	61
CCCCCCCCCCCC[N+]1(C)CCOCC1	EGFR	ELISA	1350
C[C@H]1COCCN1c1nc(N2CCOC[C@@H]2C)c2ccc(-c3cccc(C(=O)NCCOCCOCCOCCONC(=O)c4ccc(F)c(F)c4Nc4ccc(I)cc4F)c3)nc2n1	MTOR	FRET	330
CNS(=O)(=O)c1ccc(Nc2ncc(C(F)(F)F)c(N3CCC(C)(O)CC3)n2)c(C)c1	CDK6 with cyclin D3	radiometric	794
O=C(/C=C/c1ccc(F)cc1)c1nc2ccccc2n1Cc1cn([C@@H]2O[C@H](CO)[C@H](O)[C@H](O)[C@H]2O)nn1	EGFR	–	69
NS(=O)(=O)c1ccc(-n2nc(C(=O)NN=Cc3ccc(O)cc3)cc2-c2ccccc2)cc1	Serine/threonine-protein kinase B-raf (BRAF, Homo sapiens, UniProt P15056, V600E)	–	18500
N=C(N)c1ccc(OCCCCCOc2ccc(C(=N)N)cc2)cc1	Neutrophil elastase (ELANE, Homo sapiens, UniProt P08246)	absorbance	> 100000
c1coc(-c2n[nH]cc2-c2ccnc3ccccc23)c1	YCK2	ADP detection	830
Nc1cc(N2C(=O)c3ccccc3C2=O)nc(SCC(=O)NN=Cc2ccc(Cl)cc2)n1	EGFR	–	880
CNS(=O)(=O)c1ccc(Nc2ncc(C(F)(F)F)c([C@H]3CC[C@@](C)(O)CC3)n2)c(C)c1	CDK6 with cyclin D3	radiometric	8650
Nc1cnccc1Nc1ccc(Cl)c(Cl)c1	SMUG1 (Homo sapiens, UniProt Q53HV7)	–	> 100000
